# How the values were obtained:
# Brain [1] = assay: Biodistribution in Wistar rat brain at 40+/-4 MBq, iv after 25 mins; format: ADME, organism-based; settings: in vivo
# Brain [2] = assay: Biodistribution in 50 mg/kg cyclosporin A pretreated Wistar rat brain at 27+/-2 MBq, iv after 25 mins; format: ADME, organism-based; parameters: dose 50 mg/kg, route intravenous; settings: in vivo
# In short: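 Male Wistar rats pretreated with saline or cyclosporin A (50 mg/kg, tail vein), then given the [11C] tracer via penile vein. Dynamic microPET with a whole-brain 3D ROI. SUV read from the time-activity curve at 25 min, assuming 1 g/mL tissue density. Mean ± SEM.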
# Plasma [3] = assay: Biodistribution in Wistar rat plasma at 40+/-4 MBq, iv after 60 mins; format: ADME, organism-based; settings: in vivo, 1 h
# Rattus norvegicus = assay: AUC in 50 mg/kg cyclosporin A pretreated Wistar rat at 27+/-2 MBq, iv; format: ADME, organism-based, Plasma; parameters: dose 50 mg/kg, route intravenous; settings: in vivo
# In short: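 Male Wistar rats with a femoral arterial cannula placed under isoflurane. Saline or cyclosporin A (50 mg/kg, commercial solution) given via tail vein, then the [11C] tracer via penile vein. Dynamic microPET over the brain for 76 min, with 14 arterial samples to 60 min. Plasma counted in a γ counter. AUC of whole-brain or plasma SUV over 0-60 min.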
# [4] = Biodistribution in Wistar rat amygdala at 40+/-4 MBq, iv after 80 mins; format: ADME, organism-based; settings: in vivo
# [5] = Biodistribution in Wistar rat bulbus olfactorius at 40+/-4 MBq, iv after 80 mins; format: ADME, organism-based, Olfactory bulb; settings: in vivo
# Cerebellum = assay: Biodistribution in Wistar rat cerebellum at 40+/-4 MBq, iv after 80 mins; format: ADME, organism-based; settings: in vivo
# [6] = Biodistribution in Wistar rat cingulate cortex at 40+/-4 MBq, iv after 80 mins; format: ADME, organism-based; settings: in vivo
# In short: (§1)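 Male Wistar rats (12 h light/dark, chow ad libitum) were fitted with a femoral arterial cannula under isoflurane. They were pretreated via tail vein with saline, cyclosporin A (50 mg/kg), or nonradioactive tracer compound (15 mg/kg; 10 mg/mL in saline with 35% ethanol). The 11C tracer was then given via penile vein, followed by 76 min microPET. Animals were then terminated; excised tissues were weighed and gamma-counted with decay correction. Values are SUVs (tissue MBq/g × body weight g / injected MBq).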
# [7] = Biodistribution in Wistar rat entorhinal cortex at 40+/-4 MBq, iv after 80 mins; format: ADME, organism-based; settings: in vivo; in short: as §1
# [8] = Biodistribution in Wistar rat frontal cortex at 40+/-4 MBq, iv after 80 mins; format: ADME, organism-based; settings: in vivo; in short: as §1
# Hippocampus = assay: Biodistribution in Wistar rat hippocampus at 40+/-4 MBq, iv after 80 mins; format: ADME, organism-based; settings: in vivo; in short: as §1
# [9] = Biodistribution in Wistar rat medulla at 40+/-4 MBq, iv after 80 mins; format: ADME, organism-based, Medulla of organ; settings: in vivo; in short: as §1
# [10] = Biodistribution in Wistar rat parietal/temporal/occipital cortex at 40+/-4 MBq, iv after 80 mins; format: ADME, organism-based; settings: in vivo; in short: as §1
# Pons = assay: Biodistribution in Wistar rat pons at 40+/-4 MBq, iv after 80 mins; format: ADME, organism-based; settings: in vivo
# Striatum = assay: Biodistribution in Wistar rat striatum at 40+/-4 MBq, iv after 80 mins; format: ADME, organism-based; settings: in vivo
# Bone = assay: Biodistribution in Wistar rat bone at 40+/-4 MBq, iv after 80 mins; format: ADME, organism-based, Bone element; settings: in vivo
# Colon = assay: Biodistribution in Wistar rat colon at 40+/-4 MBq, iv after 80 mins; format: ADME, organism-based; settings: in vivo; in short: as §1
# Duodenum = assay: Biodistribution in Wistar rat duodenum at 40+/-4 MBq, iv after 80 mins; format: ADME, organism-based; settings: in vivo; in short: as §1
# [11] = Biodistribution in Wistar rat fat at 40+/-4 MBq, iv after 80 mins; format: ADME, organism-based, Adipose tissue; settings: in vivo; in short: as §1
# Heart = assay: Biodistribution in Wistar rat heart at 40+/-4 MBq, iv after 80 mins; format: ADME, organism-based; settings: in vivo; in short: as §1
# Ileum = assay: Biodistribution in Wistar rat ileum at 40+/-4 MBq, iv after 80 mins; format: ADME, organism-based; settings: in vivo; in short: as §1
# Kidney = assay: Biodistribution in Wistar rat kidney at 40+/-4 MBq, iv after 80 mins; format: ADME, organism-based; settings: in vivo; in short: as §1
# Liver = assay: Biodistribution in Wistar rat liver at 40+/-4 MBq, iv after 80 mins; format: ADME, organism-based; settings: in vivo; in short: as §1
# Lung = assay: Biodistribution in Wistar rat lung at 40+/-4 MBq, iv after 80 mins; format: ADME, organism-based; settings: in vivo; in short: as §1
# Muscle tissue = assay: Biodistribution in Wistar rat muscle at 40+/-4 MBq, iv after 80 mins; format: ADME, organism-based; settings: in vivo; in short: as §1
# Pancreas = assay: Biodistribution in Wistar rat pancreas at 40+/-4 MBq, iv after 80 mins; format: ADME, organism-based; settings: in vivo; in short: as §1
# Plasma [12] = assay: Biodistribution in Wistar rat plasma at 40+/-4 MBq, iv after 80 mins; format: ADME, organism-based; settings: in vivo
# [13] = Biodistribution in Wistar rat red blood cells at 40+/-4 MBq, iv after 80 mins; format: ADME, organism-based, Erythrocyte; settings: in vivo
smiles,measurement,setting,value
COc1cc2c(cc1OC)CN(CCCC1CCCc3c(O[11CH3])cccc31)CC2 (stereo not drawn),SUV,Brain [1],0.88
same,SUV,Brain [2],2.17
same,SUV,Plasma [3],0.34
same,AUC,Rattus norvegicus,97%
same,SUV,[4],0.37
same,SUV,[5],0.33
same,SUV,Cerebellum,0.5
same,SUV,[6],0.37
same,SUV,[7],0.35
same,SUV,[8],0.36
same,SUV,Hippocampus,0.3
same,SUV,[9],0.41
same,SUV,[10],0.36
same,SUV,Pons,0.48
same,SUV,Striatum,0.31
same,SUV,Bone,0.28
same,SUV,Colon,1.37
same,SUV,Duodenum,2.74
same,SUV,[11],0.36
same,SUV,Heart,0.37
same,SUV,Ileum,1.27
same,SUV,Kidney,1.45
same,SUV,Liver,3.27
same,SUV,Lung,1.19
same,SUV,Muscle tissue,0.37
same,SUV,Pancreas,3.16
same,SUV,Plasma [12],0.29
same,SUV,[13],0.18

# From ChEMBL document CHEMBL1137781, “Synthesis and preclinical evaluation of novel PET probes for P-glycoprotein function and expression” (J Med Chem, 2009)
